The text below walks through data of ChEMBL document CHEMBL1157794, “Discovery of N-[(4R)-6-(4-chlorophenyl)-7-(2,4-dichlorophenyl)-2,2-dimethyl-3,4-dihydro-2H-pyrano[2,3-b]pyridin-4-yl]-5-methyl-1H-pyrazole-3-carboxamide (MK-5596) as a novel cannabinoid-1 receptor (CB1R) inverse agonist for the treatment of obesity” (J Med Chem, 2010).

Series [1] is described as follows: Half life in Sprague-Dawley rat at 1 mg/kg, iv and 2 mg/kg, po. Format: ADME, organism-based. To be noted: in vivo. In short, it runs like this: (§1)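 Male Sprague-Dawley rats dosed 1 mg/kg iv and 2 mg/kg po; male beagle dogs and rhesus monkeys 0.2 mg/kg iv and 0.4 mg/kg po. Iv vehicle EtOH/PEG400/water 20:50:30 (rat) or 20:40:40 v/v/v (dog, monkey); oral vehicle Imwitor 742/Tween-80 1:1 w/w. Clearance, Vdss, t1/2, Cmax, F and dose-normalized oral AUC derived.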

A short description of series [2]: Bioavailability in Sprague-Dawley rat at 1 mg/kg, iv and 2 mg/kg, po. It is filed as ADME, organism-based. To be noted: in vivo. In short, it runs like this:
as §1

A short description of series [3]: Ratio of drug level in brain to plasma in wild type MDR1a-expressing mouse at 1 mg/kg, iv measured after 4 hrs. Format: ADME, organism-based. Also on record: dose 1 mg/kg, route intravenous. Particulars: brain and plasma, read-out: BPR. The method in brief: (§2)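 Single iv dose of 1 mg/kg given to wild-type and P-gp deficient CF-1 mice. Parent levels in plasma and brain determined 4 h postdose. Brain-to-plasma ratio calculated from these levels.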

Series [4] in a line: Plasma clearance in rhesus monkey at 0.4 mg/kg, po. Also on record: dose 0.4 mg/kg, route oral. It is filed as ADME, organism-based, Macaca mulatta. In short, it runs like this:
(§3)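 Male Sprague-Dawley rats received 1 mg/kg iv and 2 mg/kg po. Male beagle dogs and rhesus monkeys received 0.2 mg/kg iv and 0.4 mg/kg po. The iv solution was EtOH/PEG400/water, 20:50:30 v/v/v for rats and 20:40:40 v/v/v for dogs and monkeys. The oral solution was Imwitor742/Tween-80 (1:1 w/w) for all species.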

Series [5] in a line: Drug level in diet-induced obese rat plasma at 0.3 mg/kg, po measured after 18 hrs of last dose on day 13. Also on record: dose 0.3 mg/kg, route oral. It is filed as ADME, organism-based. To be noted: read-out: Drug uptake. In short, it runs like this:
(§4)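 At end of 13-day chronic efficacy study in DIO rats dosed orally at 0.3 mg/kg, plasma and brain drug levels measured 18 h after last dose.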

A short description of series [6]: Drug level in diet-induced obese rat brain at 0.3 mg/kg, po measured after 18 hrs of last dose on day 13. Format: ADME, organism-based. To be noted: read-out: Drug uptake. Also on record: dose 0.3 mg/kg, route oral. In short, it runs like this: as §4
Series [7] can be described thus: Ratio of drug level in brain to plasma in diet-induced obese rat at 0.3 mg/kg, po measured after 18 hrs of last dose on day 13. Format: ADME, organism-based. Also on record: dose 0.3 mg/kg, route oral. Particulars: brain and plasma, read-out: BPR. In short, it runs like this:
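DIO rats dosed daily for 13 days at 0.3 mg/kg in the chronic efficacy study. Plasma and brain levels determined 18 h after the last dose. Brain/plasma exposure ratio calculated.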

Series [8] is described as follows: Drug level in diet-induced obese rat plasma at 0.3 mg/kg, po measured after 24 hrs of last dose on day 13. It is filed as ADME, organism-based. Also on record: dose 0.3 mg/kg, route oral. To be noted: read-out: Drug uptake. The method in brief:
(§5)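 Separate parallel 13-day pharmacokinetic study in DIO rats at 0.3 mg/kg; plasma and brain levels determined 24 h after last dose.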

Series [9] is described as follows: Drug level in diet-induced obese rat brain at 0.3 mg/kg, po measured after 24 hrs of last dose on day 13. It is filed as ADME, organism-based. Also on record: dose 0.3 mg/kg, route oral. To be noted: read-out: Drug uptake. The method in brief: as §5
Series [10] is described as follows: Ratio of drug level in brain to plasma in diet-induced obese rat at 0.3 mg/kg, po measured after 24 hrs of last dose on day 13. Format: ADME, organism-based. Also on record: dose 0.3 mg/kg, route oral. To be noted: brain and plasma, read-out: BPR. The method in brief: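 Separate 13-day parallel pharmacokinetic study in DIO rats at 0.3 mg/kg. Plasma and brain exposures determined 24 h after the last dose. Brain/plasma ratio calculated.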

A short description of series [11]: Metabolic stability in bile-duct cannulated rat bile assessed as compound remaining at 2 mg/kg, po up to 72 hrs. It is filed as ADME, organism-based. Also on record: dose 2 mg/kg, route oral. To be noted: read-out: Stability. The method in brief: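 [3H]-labelled compound formulated in Imwitor 742/Tween-80 (1:1), given orally at 2 mg/kg to bile duct-cannulated rats; bile, feces and urine collected over 72 h; radioactivity recovery and radioprofiles of parent and metabolites determined.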

Series [12] in a line: Drug level in wild type MDR1a-expressing mouse plasma at 1 mg/kg, iv measured after 4 hrs. Format: ADME, organism-based. Also on record: dose 1 mg/kg, route intravenous. To be noted: read-out: Drug uptake. The method in brief:
(§6)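 Single iv 1 mg/kg to wild-type and P-gp deficient CF-1 mice; parent levels in plasma and brain measured 4 h postdose; brain/plasma ratio calculated.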

The nature of series [13]: Drug level in wild type MDR1a-expressing mouse brain at 1 mg/kg, iv measured after 4 hrs. Also on record: dose 1 mg/kg, route intravenous. Format: ADME, organism-based. To be noted: read-out: Drug uptake. In short, it runs like this: as §6
Series [14] can be described thus: Drug level in P-gp deficient CF1 mouse plasma at 1 mg/kg, iv measured after 4 hrs. Format: ADME, organism-based. Also on record: dose 1 mg/kg, route intravenous. Particulars: read-out: Drug uptake. The method in brief:
as §6

Series [15] can be described thus: Drug level in P-gp deficient CF1 mouse brain at 1 mg/kg, iv measured after 4 hrs. It is filed as ADME, organism-based. Also on record: dose 1 mg/kg, route intravenous. Particulars: read-out: Drug uptake. In short, it runs like this:
as §6

A short description of series [16]: Ratio of drug level in brain to plasma in P-gp deficient CF1 mouse at 1 mg/kg, iv measured after 4 hrs. Also on record: dose 1 mg/kg, route intravenous. Format: ADME, organism-based. Particulars: brain and plasma, read-out: BPR. In short, it runs like this:
as §2

Series [17] in a line: Plasma clearance in Sprague-Dawley rat at 1 mg/kg, iv and 2 mg/kg, po. Format: ADME, organism-based. In short, it runs like this:
as §3

Series [18] is described as follows: Volume of distribution at steady state in Sprague-Dawley rat at 1 mg/kg, iv and 2 mg/kg, po. Format: ADME, organism-based. Particulars: in vivo, read-out: Vdss. In short, it runs like this:
as §3

A further series relates to Rattus norvegicus. Nature of the series: Dose normalized AUC in Sprague-Dawley rat assessed as per mg of plasma protein at 2 mg/kg, po. To be noted: in vivo. Format: ADME, organism-based. Also on record: dose 2 mg/kg, route oral.
A short description of series [19]: Cmax in Sprague-Dawley rat at 1 mg/kg, iv and 2 mg/kg, po. It is filed as ADME, organism-based. To be noted: in vivo. The method in brief:
as §1

Series [20] is described as follows: Plasma clearance in Beagle dog at 0.2 mg/kg, iv. Format: ADME, organism-based, Canis lupus familiaris. Also on record: dose 0.2 mg/kg, route intravenous. The method in brief: as §3
Series [21] can be described thus: Volume of distribution at steady state in Beagle dog at 0.2 mg/kg, iv. Format: ADME, organism-based, Canis lupus familiaris. Also on record: dose 0.2 mg/kg, route intravenous. To be noted: in vivo, read-out: Vdss. In short, it runs like this: as §3
Series [22] in a line: Half life in Beagle dog at 0.2 mg/kg, iv. It is filed as ADME, organism-based, Canis lupus familiaris. Also on record: dose 0.2 mg/kg, route intravenous. To be noted: in vivo. The method in brief:
as §1

Series [23] can be described thus: Bioavailability in Beagle dog at 0.2 mg/kg, iv. Format: ADME, organism-based, Canis lupus familiaris. To be noted: in vivo. In short, it runs like this: as §1
In series [24] the test system is Rhesus monkey. Nature of the series: Volume of distribution at steady state in rhesus monkey at 0.4 mg/kg, po. It is filed as ADME, organism-based, Macaca mulatta. Also on record: dose 0.4 mg/kg, route oral. To be noted: in vivo. In short, it runs like this:
as §3

Series [25] can be described thus: Half life in rhesus monkey at 0.4 mg/kg, po. It is filed as ADME, organism-based, Macaca mulatta. Also on record: dose 0.4 mg/kg, route oral. Particulars: in vivo. In short, it runs like this: as §1
A short description of series [26]: Cmax in rhesus monkey at 0.4 mg/kg, po. It is filed as ADME, organism-based, Macaca mulatta. Also on record: dose 0.4 mg/kg, route oral. Particulars: in vivo. The method in brief: as §1
A short description of series [27]: Oral bioavailability in rhesus monkey at 0.4 mg/kg. It is filed as ADME, organism-based, Macaca mulatta. Particulars: in vivo. The method in brief:
as §3

For series [28], the system named is Rhesus monkey. Nature of the series: Dose normalized AUC in rhesus monkey at 0.4 mg/kg, po. Format: ADME, organism-based, Macaca mulatta. Also on record: dose 0.4 mg/kg, route oral. To be noted: in vivo. The method in brief:
as §1

The nature of series [29]: Plasma concentration in dog at 1 mg/kg, iv administered for 30 mins. It is filed as ADME, organism-based, Canis lupus familiaris. Also on record: dose 1 mg/kg, route intravenous. In short, it runs like this:
(§7)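 Anesthetized dogs given iv infusions, each spread evenly over 30 min, at rising cumulative doses of 1, 3 and 10 mg/kg. Peak plasma levels were measured during each dose. Arterial pressure, heart rate and ECG intervals (PR, QRS, QTc) were monitored against vehicle-treated dogs.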

Series [30] can be described thus: Plasma concentration in dog at 3 mg/kg, iv administered for 30 mins. It is filed as ADME, organism-based, Canis lupus familiaris. Also on record: dose 3 mg/kg, route intravenous. The method in brief: as §7
Series [31] in a line: Plasma concentration in dog at 10 mg/kg, iv administered for 30 mins. It is filed as ADME, organism-based, Canis lupus familiaris. Also on record: dose 10 mg/kg, route intravenous. The method in brief: as §7
Series [32] in a line: Cmax in Beagle dog at 0.4 mg/kg, po. To be noted: in vivo.
Another series has as its system Canis familiaris. Nature of the series: Dose normalized AUC in Beagle dog at 0.4 mg/kg, po. To be noted: in vivo.

As for `CC1(C)C[C@@H](NC(=O)c2ccccc2O)c2cc(-c3ccc(Cl)cc3)c(-c3ccc(Cl)cc3Cl)nc2O1`, the half-life (in general, the time needed for the level to fall by half in the phase considered) in series [1] is 1.9 h. Also, the bioavailability (commonly dose-corrected exposure relative to a reference, in per cent) in series [2] is 1%.

Regarding `CC1(C)C[C@@H](NC(=O)c2ccccc2N)c2cc(-c3ccc(Cl)cc3)c(-c3ccc(Cl)cc3Cl)nc2O1`, the half-life in series [1] was 7.4 h. In addition, the bioavailability in series [2] is 5%.

As to `Cc1cc(C(=O)N[C@@H]2CC(C)(C)Oc3nc(-c4ccc(Cl)cc4Cl)c(-c4ccc(Cl)cc4)cc32)n[nH]1`, the Kp at 4 h in series [3] is 0.66; in [16], 4.66. In addition, the CL/F – broadly, the apparent clearance, not corrected for the fraction that reaches the circulation – in series [4] is 2.3 mL/min/kg. For the same molecule, the values for the concentration at 18 h in series [5] and in series [6] were 180 nM and 110 nM, respectively. In series [7], the Kp at 18 h amounted to 0.63. The concentration at 24 h in [8] is 135 nM; in series [9], 74 nM. The Kp at 24 h in [10] stood at 0.55. For the same molecule, the remaining at 72 h in series [11] turned out to be 30%. The concentration at 4 h in [12] worked out at 410 nM; in [13] it was 270 nM; in series [14], 300 nM; in series [15] it was 1400 nM. Besides, the clearance in series [17] amounted to 4.5 mL/min/kg; in series [20], 1.1 mL/min/kg. The Vd is 3 L/kg in series [18] and 5.7 L/kg in [21]. In addition, the values for the half-life in series [1], in series [22] and in series [25] were 8.5 h, 60 h and 15 h, respectively. In addition, the bioavailability in series [2] stood at 91%; in [23], 65%; in [27], 46%. The AUC with Rattus norvegicus turned out to be 11 µM·kg·h/mg; in the series with Rhesus monkey [28], 6.1 µM·kg·h/mg; in the series with Canis familiaris it was 18 µM·kg·h/mg. For the same molecule, the Cmax (in general, the maximum level reached in the sampled fluid or tissue) amounted to 1030 nM in series [19], 90 nM in series [26] and 150 nM in series [32]. In the series with Rhesus monkey [24], this molecule displayed a Vdss of 2.4 L/kg. Moreover, the values for the concentration at 0.5 h in [29], in series [30] and in series [31] were 1630 nM, 3260 nM and 6960 nM, respectively.

With `CC1(C)CC(NC(=O)CC(O)C(F)(F)F)c2cc(-c3ccc(Cl)cc3)c(-c3ccc(Cl)cc3Cl)nc2O1` (racemic) [N-[6-(4-CHLOROPHENYL)-7-(2,4-DICHLOROPHENYL)-2,2-DIMETHYL-3,4-DIHYDRO-2H-PYRANO[2,3-B]PYRIDINE-4-YL]-4,4,4-TRIFLUORO-3-HYDROXYBUTANAMIDE (DIASTEREOMERIC MIX)], in series [1], the half-life is 8.2 h. The bioavailability in series [2] worked out at 41%.

In the case of `CC(O)C(=O)NC1CC(C)(C)Oc2nc(-c3ccc(Cl)cc3Cl)c(-c3ccc(Cl)cc3)cc21` (single isomer, unassigned), the half-life in series [1] was 7.9 h. The molecule further returned a bioavailability in [2] of 100%.
